From ChEMBL document CHEMBL1142968, “Synthetic anticancer vaccine candidates: rational design of antigenic peptide mimetics that activate tumor-specific T-cells” (2007)
*1 amine or outer side, *2 acyl side, *3 side chain or, on linkers, in order; H or OH if unused. Where a SMILES comes first, the peptide text is derived from it. Side-chain parts run from the residue outwards. [ ]: non-standard residue; d: D form. The star is where a group is joined. X2 = O=C([C@@H]1Cc2c([nH]c3ccccc23)CN1CCN[*:1])[*:2]; X8 = O=C(CN(CCN[*:1])Cc1ccc([N+](=O)[O-])cc1)[*:2]; N(2-Aminoethyl)Gly = O=C(CN(CCN[*:3])[*:1])[*:2]; X7 = O=C(CN(CCN[*:1])CCc1c[nH]c2ccccc12)[*:2]; X4 = O=C([C@@H]1Cc2ccccc2CN1CCN[*:1])[*:2]; X9 = O=C(CN(CCN[*:1])Cc1ccnc2ccccc12)[*:2]; X6 = O=C(CN(CCN[*:1])CCc1ccccc1)[*:2]; X3 = O=C(CN(CCN[*:1])Cc1ccccc1)[*:2]; X1 = O=C(Cc1c[nH]c2ccccc12)*; 3Amb = NCc1cccc(C(=O)O)c1; PhAc = O=C(Cc1ccccc1)*; βAla = NCCC(=O)O

Legend:
[1] = species on record: Homo sapiens; experiment: Binding affinity to HLA-A2 in TAP-deficient HLA-A2+T2 cells assessed as fluorescence intensity relative to ELA
Procedure, shortened: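 T2 cells (TAP-deficient, HLA-A2+) loaded overnight at 37 °C in serum-free RPMI-1640 with 100 µM compound plus human β2-microglobulin (100 ng/mL). Washed, stained with HLA-A2 mAb HB54 or isotype control (30 min, 4 °C), then PE anti-mouse IgG (30 min); flow cytometry. RFI = specific MFI / control MFI. Value reported as […].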

[2] = system: T-cell; experiment: Stimulation of INFgamma production in 10C10 T cells at 10 uM by flow cytometry; format: functional, Homo sapiens
Procedure, shortened: (§1)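 Melan-A/MART-1-specific CD8 clones. T2 cells are pulsed 1 h at 37 °C with 10 µM compound and washed. 2 × 10^5 of them are co-cultured with 10^5 clone cells in RPMI-1640/10% FCS with brefeldin A (10 µg/mL) for 6 h at 37 °C. Cells are fixed in 4% PFA, then saponin-permeabilized and stained with PE anti-IFN-γ (5 µg/mL, 30 min). Flow cytometry on 10^4 events gives the % IFN-γ+ cells and the MFI.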

[3] = system: T-cell; experiment: Stimulation of INFgamma production in M77.84 T cells at 10 uM by flow cytometry; format: functional, Homo sapiens; procedure, shortened: as §1
[4] = system: T-cell; experiment: Stimulation of INFgamma production in M199.2.7 T cells at 10 uM by flow cytometry; format: functional, Homo sapiens; procedure, shortened: as §1
[5] = system: T-cell; experiment: Stimulation of INFgamma production in M199.3.2 T cells at 10 uM by flow cytometry; format: functional, Homo sapiens; procedure, shortened: as §1
[6] = Stimulation of INFgamma production in MEL1.37 T cells at 10 uM by flow cytometry; format: functional, Homo sapiens; procedure, shortened: as §1
[7] = system: T-cell; experiment: Stimulation of INFgamma production in CDM41 ELA1 T cells at 10 uM by flow cytometry; format: functional, Homo sapiens; procedure, shortened: as §1
[8] = system: T-cell; experiment: Stimulation of INFgamma production in M17.29 ELA1 T cells at 10 uM by flow cytometry; format: functional, Homo sapiens; procedure, shortened: as §1
[9] = system: T-cell; experiment: Stimulation of INFgamma production in CDM41 T cells at 10 uM by flow cytometry; format: functional, Homo sapiens; procedure, shortened: as §1
[10] = system: T-cell; experiment: Stimulation of INFgamma production in M17.29 T cells at 10 uM by flow cytometry; format: functional, Homo sapiens; procedure, shortened: as §1
[11] = system: T-cell; experiment: Stimulation of INFgamma production in MEL1.38 T cells at 10 uM by flow cytometry; format: functional, Homo sapiens

Compound | Ratio [1] | Activity [3] | Activity [4] | Activity [6] | other results
CC[C@H](C)[C@H](NC(=O)CNC(=O)CN(CCNC(=O)[C@H](C)NC(=O)[C@H](CC(C)C)NC(=O)[C@@H](N)CCC(=O)O)Cc1cccc2ccccc12)C(=O)N[C@@H](CC(C)C)C(=O)N[C@H](C(=O)N[C@H](C(=O)O)C(C)C)[C@@H](C)O | 0.7 | – | – | – | –
CC[C@H](C)[C@H](NC(=O)CNC(=O)[C@H](Cc1ccc(O)cc1)NC(=O)CNC(=O)[C@H](C)NC(=O)[C@H](CC(C)C)NC(=O)[C@@H](N)CCC(=O)O)C(=O)N[C@@H](CC(C)C)C(=O)N[C@H](C(=O)N[C@H](C(=O)O)C(C)C)[C@@H](C)O | – | 4% | 0% | 84% | Activity [2]: 0%; Activity [5]: 78%; Activity [7]: 63%; Activity [8]: 32%
CC(C)C[C@H](NC(=O)CCN)C(=O)N[C@@H](C)C(=O)NCCN(CCc1ccccc1)CC(=O)NCc1cccc(C(=O)N[C@@H](CC(C)C)C(=O)N[C@H](C(=O)N[C@H](C(=O)O)C(C)C)[C@@H](C)O)c1 (H-[βAla]LA[X6][3Amb]LTV-OH) | 0.25 | – | – | – | –
CC[C@H](C)[C@H](NC(=O)CNC(=O)CN(CCNC(=O)[C@H](C)NC(=O)[C@H](CC(C)C)NC(=O)[C@@H](N)CCC(=O)O)Cc1ccccc1)C(=O)N[C@@H](CC(C)C)C(=O)N[C@H](C(=O)N[C@H](C(=O)O)C(C)C)[C@@H](C)O | 0.9 | – | – | – | –
CC[C@H](C)[C@H](NC(=O)CNC(=O)[C@H](Cc1ccccc1)NC(=O)CNC(=O)[C@H](C)NC(=O)[C@H](CC(C)C)NC(=O)[C@@H](N)CCC(=O)O)C(=O)N[C@@H](CC(C)C)C(=O)N[C@H](C(=O)N[C@H](C(=O)O)C(C)C)[C@@H](C)O | – | 32% | 7% | 71% | Activity [5]: 83%; Activity [7]: 58%; Activity [8]: 48%
CC[C@H](C)[C@H](NCCNC(=O)[C@H](Cc1ccc(O)cc1)NCCNC(=O)[C@H](C)NC(=O)[C@H](CC(C)C)NC(=O)[C@@H](N)CCC(=O)O)C(=O)N[C@@H](CC(C)C)C(=O)N[C@H](C(=O)N[C@H](C(=O)O)C(C)C)[C@@H](C)O | 1.71 | – | – | – | –
CC[C@H](C)[C@H](NCCNC(=O)[C@H](Cc1c[nH]c2ccccc12)NCCNC(=O)[C@H](C)NC(=O)[C@H](CC(C)C)NC(=O)[C@@H](N)CCC(=O)O)C(=O)N[C@@H](CC(C)C)C(=O)N[C@H](C(=O)N[C@H](C(=O)O)C(C)C)[C@@H](C)O | 1.61 | – | – | – | –
CC[C@H](C)[C@H](NC(=O)CNC(=O)CN(CCNC(=O)[C@H](C)NC(=O)[C@H](CC(C)C)NC(=O)[C@@H](N)CCC(=O)O)Cc1ccc(O)cc1)C(=O)N[C@@H](CC(C)C)C(=O)N[C@H](C(=O)N[C@H](C(=O)O)C(C)C)[C@@H](C)O | 0.83 | 0% | 0% | 0% | Activity [2]: 0%; Activity [5]: 0%; Activity [7]: 46%; Activity [8]: 0%
CC(C)C[C@H](NC(=O)CCN)C(=O)N[C@@H](C)C(=O)NCCN(CC(=O)NCc1cccc(C(=O)N[C@@H](CC(C)C)C(=O)N[C@H](C(=O)N[C@H](C(=O)O)C(C)C)[C@@H](C)O)c1)C(=O)Cc1ccccc1 (PhAc-[N(2-Aminoethyl)Gly]([Ala-Leu-βAla])[3Amb]LTV-OH) | 0.54 | – | – | – | –
CC[C@H](C)[C@H](NC(=O)CNC(=O)CN(CCNC(=O)[C@H](C)NC(=O)[C@H](CC(C)C)NC(=O)[C@@H](N)CCC(=O)O)Cc1ccnc2ccccc12)C(=O)N[C@@H](CC(C)C)C(=O)N[C@H](C(=O)N[C@H](C(=O)O)C(C)C)[C@@H](C)O | 0.79 | 0% | 0% | 3% | Activity [2]: 0%; Activity [5]: 0%; Activity [7]: 69%; Activity [8]: 0%
CC(C)C[C@H](NC(=O)CCN)C(=O)N[C@@H](C)C(=O)NCCN(CCc1c[nH]c2ccccc12)CC(=O)NCc1cccc(C(=O)N[C@@H](CC(C)C)C(=O)N[C@H](C(=O)N[C@H](C(=O)O)C(C)C)[C@@H](C)O)c1 (H-[βAla]LA[X7][3Amb]LTV-OH) | 0.86 | – | – | – | –
CC[C@H](C)[C@H](NC(=O)CNC(=O)CN(CCNC(=O)[C@H](C)NC(=O)[C@H](CC(C)C)NC(=O)CCN)Cc1ccccc1)C(=O)N[C@@H](CC(C)C)C(=O)N[C@H](C(=O)N[C@H](C(=O)O)C(C)C)[C@@H](C)O | 0.96 | – | – | – | –
CC[C@H](C)[C@H](NC(=O)CNC(=O)[C@H](Cc1c[nH]c2ccccc12)NC(=O)CNC(=O)[C@H](C)NC(=O)[C@H](CC(C)C)NC(=O)[C@@H](N)CCC(=O)O)C(=O)N[C@@H](CC(C)C)C(=O)N[C@H](C(=O)N[C@H](C(=O)O)C(C)C)[C@@H](C)O | – | 90% | 15% | 81% | Activity [2]: 0%; Activity [5]: 54%; Activity [7]: 47%; Activity [8]: 55%

The next lines start with results.

Ratio [1] | Compound | Activity [3] | Activity [4] | Activity [6] | other results
0.95 | CC(C)C[C@H](NC(=O)CCN)C(=O)N[C@@H](C)C(=O)NCCN(CC(=O)NCc1cccc(C(=O)N[C@@H](CC(C)C)C(=O)N[C@H](C(=O)N[C@H](C(=O)O)C(C)C)[C@@H](C)O)c1)Cc1ccccc1 (H-[βAla]LA[X3][3Amb]LTV-OH) | – | – | – | –
0.64 | CC(C)C[C@H](NC(=O)CCN)C(=O)N[C@@H](C)C(=O)NCCN1Cc2ccccc2C[C@H]1C(=O)NCc1cccc(C(=O)N[C@@H](CC(C)C)C(=O)N[C@H](C(=O)N[C@H](C(=O)O)C(C)C)[C@@H](C)O)c1 (H-[βAla]LA[X4][3Amb]LTV-OH) | – | – | – | –
1.31 | CC(C)C[C@H](NC(=O)CCN)C(=O)N[C@@H](C)C(=O)NCCN(CC(=O)NCc1cccc(C(=O)N[C@@H](CC(C)C)C(=O)N[C@H](C(=O)N[C@H](C(=O)O)C(C)C)[C@@H](C)O)c1)Cc1ccnc2ccccc12 (H-[βAla]LA[X9][3Amb]LTV-OH) | – | – | – | –
0.86 | CC(C)C[C@H](NC(=O)CCN)C(=O)N[C@@H](C)C(=O)NCCN(CC(=O)NCc1cccc(C(=O)N[C@@H](CC(C)C)C(=O)N[C@H](C(=O)N[C@H](C(=O)O)C(C)C)[C@@H](C)O)c1)Cc1ccc([N+](=O)[O-])cc1 (H-[βAla]LA[X8][3Amb]LTV-OH) | – | – | – | –
1.02 | CC(C)C[C@H](NC(=O)CCN)C(=O)N[C@@H](C)C(=O)NCCN(CC(=O)NCc1cccc(C(=O)N[C@@H](CC(C)C)C(=O)N[C@H](C(=O)N[C@H](C(=O)O)C(C)C)[C@@H](C)O)c1)C(=O)Cc1c[nH]c2ccccc12 (X1-[N(2-Aminoethyl)Gly]([Ala-Leu-βAla])[3Amb]LTV-OH) | 12% | 25% | 89% | Activity [9]: 31%; Activity [10]: 27%; Activity [2]: 0%; Activity [11]: 44%
0.86 | CC[C@H](C)[C@H](NC(=O)CNC(=O)CN(CCNC(=O)[C@H](C)NC(=O)[C@H](CC(C)C)NC(=O)[C@@H](N)CCC(=O)O)CC1CCCCC1)C(=O)N[C@@H](CC(C)C)C(=O)N[C@H](C(=O)N[C@H](C(=O)O)C(C)C)[C@@H](C)O | – | – | – | –
0.85 | CC[C@H](C)[C@H](NC(=O)CNC(=O)CN(CCNC(=O)[C@H](C)NC(=O)[C@H](CC(C)C)NC(=O)[C@@H](N)CCC(=O)O)Cc1ccc([N+](=O)[O-])cc1)C(=O)N[C@@H](CC(C)C)C(=O)N[C@H](C(=O)N[C@H](C(=O)O)C(C)C)[C@@H](C)O | 0% | 0% | 0% | Activity [2]: 0%; Activity [5]: 0%; Activity [7]: 64%; Activity [8]: 0%
0.81 | CC(C)C[C@H](NC(=O)CCN)C(=O)N[C@@H](C)C(=O)NCCN1Cc2[nH]c3ccccc3c2C[C@H]1C(=O)NCc1cccc(C(=O)N[C@@H](CC(C)C)C(=O)N[C@H](C(=O)N[C@H](C(=O)O)C(C)C)[C@@H](C)O)c1 (H-[βAla]LA[X2][3Amb]LTV-OH) | – | – | – | –
